Assay results taken from ChEMBL document CHEMBL1122229, “alpha-adrenoreceptor reagents. 1. Synthesis of some 1,4-benzodioxans as selective presynaptic alpha 2-adrenoreceptor antagonists and potential antidepressants” (J Med Chem, 1983).
Activity calls are given as the source filed them. No cut-off for these calls is given here.

Columns and labels:
[1] = biological target: T1, Adrenergic receptor alpha-1 (Rattus norvegicus) (UniProt P15823+P23944+P43140); assay: In vitro postsynaptic agonist potency at alpha-1 adrenergic receptor in rat anococcygeus muscle relative to phenylephrine; IA means inactive.; assay type: functional, tissue-based
In short: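 Rat anococcygeus muscle (male Sprague–Dawley rats, 200–250 g) suspended at 0.5 g initial tension in a 50-mL organ bath. […] Standard dose-response curves were run before and after the analogue's curve.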

[2] = biological target: T1, Adrenergic receptor alpha-1 (Rattus norvegicus); assay: In vitro postsynaptic antagonist potency at alpha-1 adrenergic receptor in rat anococcygeus relative to compound 5 (RX781094); assay type: functional
[3] = Ratio of pA2 value against alpha2 to alpha-1 adrenoceptor
In short: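 α2/α1 selectivity was taken as the antilog of the difference between the pA2 values at α2- and α1-adrenoreceptors.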

[4] = biological target: T2, Adrenergic receptor alpha-2 (Rattus norvegicus) (UniProt P22086+P19328+P22909); assay: In vitro presynaptic antagonist potency at alpha-2 adrenergic receptor in rat or mouse vas deferens relative to compound 5 (RX781094); assay type: functional, tissue-based
In short: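 Prostatic halves of rat vas deferens (male Sprague–Dawley rats, 200–250 g; Krebs, 30 °C, 95% O2/5% CO2; 3-ms, 40 V, 0.1 Hz field pulses) or mouse vas deferens (Mg-free Krebs, 30 °C; 3-ms pulses, 0.1 Hz, 100–140 V) were used, with isometric twitch recording. […] The concentration giving 50% reversal was compared with the RX781094 standard in the same tissue.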

[5] = biological target: T3, Adrenergic receptor alpha-1 (Rattus norvegicus, UniProt P15823+P23944+P43140); assay: alpha-1 adrenergic receptor pA2 value against norepinephrine in vitro experiment in rat anococcygeus
T3 sequence (P15823 whole entry): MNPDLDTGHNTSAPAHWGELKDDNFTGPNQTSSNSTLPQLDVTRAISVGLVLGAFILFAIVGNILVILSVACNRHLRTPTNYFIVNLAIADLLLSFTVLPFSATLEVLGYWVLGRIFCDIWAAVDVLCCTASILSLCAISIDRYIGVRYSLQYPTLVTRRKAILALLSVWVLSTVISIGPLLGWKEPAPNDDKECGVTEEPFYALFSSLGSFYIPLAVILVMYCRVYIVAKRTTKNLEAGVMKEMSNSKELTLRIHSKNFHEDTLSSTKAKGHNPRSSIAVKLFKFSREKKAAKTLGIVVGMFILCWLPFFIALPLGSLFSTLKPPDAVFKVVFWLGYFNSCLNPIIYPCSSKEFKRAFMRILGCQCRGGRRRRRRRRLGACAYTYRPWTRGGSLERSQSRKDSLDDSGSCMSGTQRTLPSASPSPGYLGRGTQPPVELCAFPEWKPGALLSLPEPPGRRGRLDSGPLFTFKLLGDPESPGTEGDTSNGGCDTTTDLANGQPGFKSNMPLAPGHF
T3 sequence (P23944 whole entry): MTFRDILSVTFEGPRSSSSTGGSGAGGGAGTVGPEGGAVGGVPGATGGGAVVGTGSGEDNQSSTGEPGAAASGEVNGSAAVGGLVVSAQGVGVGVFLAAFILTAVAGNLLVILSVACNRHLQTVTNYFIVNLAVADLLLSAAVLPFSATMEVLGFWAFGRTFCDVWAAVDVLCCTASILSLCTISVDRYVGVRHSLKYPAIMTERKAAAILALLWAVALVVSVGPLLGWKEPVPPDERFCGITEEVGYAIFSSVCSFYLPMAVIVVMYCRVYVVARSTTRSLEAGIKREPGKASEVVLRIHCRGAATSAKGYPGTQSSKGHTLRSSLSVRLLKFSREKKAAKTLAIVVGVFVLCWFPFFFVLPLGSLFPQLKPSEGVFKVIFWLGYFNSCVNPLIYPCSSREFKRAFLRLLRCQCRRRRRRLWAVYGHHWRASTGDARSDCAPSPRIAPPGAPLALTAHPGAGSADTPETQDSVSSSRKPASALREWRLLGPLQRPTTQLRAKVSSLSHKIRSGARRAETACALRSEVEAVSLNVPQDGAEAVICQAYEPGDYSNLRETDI
T3 sequence (P43140 whole entry): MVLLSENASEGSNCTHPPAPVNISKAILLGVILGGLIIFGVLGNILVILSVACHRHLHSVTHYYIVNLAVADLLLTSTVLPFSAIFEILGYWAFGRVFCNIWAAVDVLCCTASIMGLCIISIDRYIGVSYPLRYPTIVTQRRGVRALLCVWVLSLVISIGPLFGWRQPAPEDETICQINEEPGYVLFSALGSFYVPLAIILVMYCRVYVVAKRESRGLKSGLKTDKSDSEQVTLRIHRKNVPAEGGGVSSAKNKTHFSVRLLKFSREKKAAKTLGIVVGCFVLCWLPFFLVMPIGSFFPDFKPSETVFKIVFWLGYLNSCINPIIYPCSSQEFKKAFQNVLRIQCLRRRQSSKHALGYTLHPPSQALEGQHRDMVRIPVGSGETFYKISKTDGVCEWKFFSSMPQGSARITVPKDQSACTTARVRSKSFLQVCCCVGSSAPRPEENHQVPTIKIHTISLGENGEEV

[6] = Selectivity ratio of presynaptic antagonist potency to postsynaptic antagonist potency; assay type: functional
In short: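 Selectivity ratio is the antilog of the difference between pA2 values at presynaptic α2- and postsynaptic α1-adrenoreceptors. pA2 values were derived by the Arunlakshana–Schild method, each a mean ± SEM of at least six experiments.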

[7] = biological target: T2, Adrenergic receptor alpha-2 (Rattus norvegicus); assay: In vitro presynaptic agonist potency at alpha-2 adrenergic receptor in rat or mouse vas deferens relative to clonidine; IA means inactive; assay type: functional, tissue-based
In short: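 Field-stimulated rat or mouse vas deferens (Krebs, 30 °C, 95% O2/5% CO2, 3-ms pulses at 0.1 Hz) with isometric twitch recording. […] Standard dose-response curves were run before and after the analogue's curve.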

[8] = biological target: T4, Adrenergic receptor alpha-2 (Rattus norvegicus, UniProt P22086+P19328+P22909); assay: Alpha-2 adrenergic receptor pA2 value against clonidine in vitro experiment in rat vas deferens; assay type: tissue-based
T4 sequence (P22086 whole entry): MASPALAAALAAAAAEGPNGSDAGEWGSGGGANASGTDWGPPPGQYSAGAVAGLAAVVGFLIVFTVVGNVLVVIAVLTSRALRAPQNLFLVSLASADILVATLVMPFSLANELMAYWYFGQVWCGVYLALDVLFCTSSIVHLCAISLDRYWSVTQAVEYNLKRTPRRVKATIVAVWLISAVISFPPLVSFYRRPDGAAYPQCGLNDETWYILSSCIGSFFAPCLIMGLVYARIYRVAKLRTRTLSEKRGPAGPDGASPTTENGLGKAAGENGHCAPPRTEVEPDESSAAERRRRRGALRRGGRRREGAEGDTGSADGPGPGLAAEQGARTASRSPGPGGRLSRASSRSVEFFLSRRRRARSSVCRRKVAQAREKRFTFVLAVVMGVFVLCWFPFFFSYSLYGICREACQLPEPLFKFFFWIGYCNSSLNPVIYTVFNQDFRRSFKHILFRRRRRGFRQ
T4 sequence (P19328 whole entry): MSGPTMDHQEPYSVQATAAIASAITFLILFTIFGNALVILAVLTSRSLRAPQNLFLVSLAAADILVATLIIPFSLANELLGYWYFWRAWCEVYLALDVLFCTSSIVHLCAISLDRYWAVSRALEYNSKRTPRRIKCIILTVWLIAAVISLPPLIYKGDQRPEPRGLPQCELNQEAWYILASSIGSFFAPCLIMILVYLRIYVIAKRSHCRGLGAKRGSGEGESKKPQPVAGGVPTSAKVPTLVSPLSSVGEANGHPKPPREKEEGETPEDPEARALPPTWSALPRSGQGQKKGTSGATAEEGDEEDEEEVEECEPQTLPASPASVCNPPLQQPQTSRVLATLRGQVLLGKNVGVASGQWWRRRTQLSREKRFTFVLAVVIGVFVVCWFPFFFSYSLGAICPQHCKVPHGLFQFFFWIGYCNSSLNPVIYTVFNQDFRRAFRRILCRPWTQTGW
T4 sequence (P22909 whole entry): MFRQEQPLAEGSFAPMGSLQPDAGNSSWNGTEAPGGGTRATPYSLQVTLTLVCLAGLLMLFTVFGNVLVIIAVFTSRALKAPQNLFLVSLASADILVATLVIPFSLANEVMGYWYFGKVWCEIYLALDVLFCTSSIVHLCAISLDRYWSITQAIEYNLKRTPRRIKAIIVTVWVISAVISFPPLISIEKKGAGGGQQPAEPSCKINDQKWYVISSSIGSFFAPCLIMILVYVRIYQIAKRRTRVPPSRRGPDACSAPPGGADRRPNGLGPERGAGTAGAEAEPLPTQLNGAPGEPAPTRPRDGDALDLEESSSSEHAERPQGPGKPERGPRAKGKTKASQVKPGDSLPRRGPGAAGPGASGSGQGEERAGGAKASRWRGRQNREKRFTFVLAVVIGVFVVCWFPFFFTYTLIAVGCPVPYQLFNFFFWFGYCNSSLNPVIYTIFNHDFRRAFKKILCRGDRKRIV
In short: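 pA2 was obtained by Arunlakshana–Schild analysis at postsynaptic α1 (anococcygeus) or presynaptic α2 (vas deferens) sites. Values are mean ± SEM of at least six experiments.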

[9] = In vitro antagonism at Alpha-2 adrenergic receptor in rat or mouse vas deferens relative to RX781094.; assay type: functional
In short: (§1)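 Prostatic half of vas deferens from male Sprague–Dawley rats (200–250 g; Krebs, 30 °C, 95% O2/5% CO2, 0.1 Hz, 3-ms, 40 V) or from mice (magnesium-free Krebs, 100–140 V). Tension 0.5 g; isometric twitch recording. […] The concentration giving 50% reversal of the inhibition was compared with standard 5 in the same tissue.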

[10] = biological target: T1, Adrenergic receptor alpha-1 (Rattus norvegicus); assay: In vitro postsynaptic agonist potency at alpha-1 adrenergic receptor in rat anococcygeus muscle relative to phenylephrine; assay type: functional, tissue-based
[11] = biological target: T1, Adrenergic receptor alpha-1 (Rattus norvegicus); assay: Ratio of presynaptic antagonist potency to postsynaptic antagonist potency; assay type: functional
[12] = test system: Alpha-2 adrenergic receptor (Rattus norvegicus); assay: In vitro presynaptic agonist potency at Alpha-2 adrenergic receptor in rat or mouse vas deferens relative to clonidine; IA means inactive
[13] = biological target: T5, Adenosine receptor A2b (Rattus norvegicus) (UniProt P29276); assay: In vitro presynaptic agonist potency at Alpha-2 adrenergic receptor in rat or mouse vas deferens relative to clonidine; IA means inactive; assay type: functional, tissue-based
T5 sequence (whole entry): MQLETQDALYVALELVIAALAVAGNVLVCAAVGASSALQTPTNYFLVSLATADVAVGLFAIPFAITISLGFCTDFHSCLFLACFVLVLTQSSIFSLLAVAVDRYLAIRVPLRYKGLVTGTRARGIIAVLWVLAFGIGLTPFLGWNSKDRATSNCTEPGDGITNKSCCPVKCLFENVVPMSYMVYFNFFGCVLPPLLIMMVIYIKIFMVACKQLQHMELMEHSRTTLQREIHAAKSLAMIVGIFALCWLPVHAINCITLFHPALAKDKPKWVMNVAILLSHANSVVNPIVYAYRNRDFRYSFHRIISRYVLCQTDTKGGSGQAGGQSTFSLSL
In short: (§2)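 Field-stimulated rat or mouse vas deferens under 0.5 g tension, at 0.1 Hz with 3-ms pulses, 30 °C, gassed with 95% O2/5% CO2. Contractions were recorded isometrically. Standard dose-response curves were run before and after each analogue curve. Potency was expressed relative to the standard in the same experiment.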

[14] = biological target: T2, Adrenergic receptor alpha-2 (Rattus norvegicus); assay: In vitro presynaptic agonist potency at alpha-2 adrenergic receptor in rat or mouse vas deferens relative to clonidine; assay type: functional, tissue-based; in short: as §2
[15] = biological target: Adrenergic receptor alpha-2 (Homo sapiens) (UniProt P08913+P18825+P18089); assay: In vitro presynaptic antagonist potency at Alpha-2 adrenergic receptor in rat or mouse vas deferens relative to compound 5 (RX781094); assay type: functional, tissue-based; in short: as §1
[16] = test system: Alpha-2 adrenergic receptor (Rattus norvegicus); assay: In vitro presynaptic agonist potency at alpha-2 adrenergic receptor in rat or mouse vas deferens relative to clonidine; Inactive
[17] = test system: Alpha-2 adrenergic receptor (Rattus norvegicus); assay: In vitro presynaptic agonist potency at alpha-2 adrenergic receptor in rat or mouse vas deferens relative to clonidine; IA means inactive
[18] = biological target: T1, Adrenergic receptor alpha-1 (Rattus norvegicus); assay: In vitro postsynaptic antagonist potency at alpha-1 adrenergic receptor in rat anococcygeus relative to compound 5 (RX781094); IA means compound is inactive.; assay type: functional

| SMILES | Agonist potency [1] | Antagonist potency [2] | Agonist potency [10] | Selectivity [11] | Agonist potency [14] | further results |
| --- | --- | --- | --- | --- | --- | --- |
| CCn1ccnc1CC1COc2ccccc2O1 (stereo unspecified) [IMILOXAN] | inactive | 0.036 |  |  |  | Selectivity [3]: 135; Antagonist potency [4]: 0.02; pA2 [5]: 4.85; Selectivity [6]: 0.53; Agonist potency [7]: inactive; pA2 [8]: 6.98 |
| Brc1cc2c(cc1Br)OC(C1=NCCN1)CO2 (stereo unspecified) |  | 0.1 | 0.02 | 0.01 |  | Antagonist potency [9]: 0.001; Agonist potency [12]: inactive |
| CC(C)c1cccc2c1OCC(C1=NCCN1)O2 (stereo unspecified) |  | 1 | 0.5 |  | 0.1 | Antagonist potency [13]: inactive |
| COc1cc2c(cc1OC)OC(C1=NCCN1)CO2 (stereo unspecified) | inactive | 0.05 |  | 0.3 |  | Antagonist potency [15]: 0.015; Agonist potency [16]: inactive |
| COc1ccccc1OCC1=NCCN1 |  |  | 10 |  | 0.001 | Antagonist potency [17]: inactive; Antagonist potency [18]: inactive |
